Data reported in article PMC4058332 (ChemMedChem, 2013).
Entries after “also recorded” stand apart in the source; their conditions may differ. Each block holds one molecule with its values, some of them ahead of it.

Legend:
uPAR = uPAR (Homo sapiens, UniProt Q03405); experiment: Fluorescence polarization competition assay, displacement of AE147-FAM peptide; type: binding; settings: uPAR 320 nM, AE147-FAM 100 nM
Method in brief: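 Competition binding: test compound diluted in DMSO, then in PBS with 0.01% Triton X-100 (final 100 μM to 0.046 μM). uPAR preincubated with compound ≥15 min, then fluorescein-labelled AE147 peptide added (final uPAR 320 nM, peptide 100 nM, DMSO 2%). Duplicate wells; polarization read at ex 485/em 530 nm. mP values converted to % inhibition; Ki from an online Ki calculator.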

MDA-MB-231 cells [1] = experiment: Apoptosis assay, flow cytometry with Annexin V-FITC and PI staining; type: cell-based; settings: 24 h; for Percentage apoptosis: Annexin V-positive/PI-negative cells; for Percentage necrosis: Annexin V-positive/PI-positive cells
Method in brief: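 MDA-MB-231 cells exposed 24 h to test compound at increasing concentrations or 1% DMSO, stained with Annexin V-FITC and PI, and analysed by flow cytometry. Apoptotic = Annexin V-positive/PI-negative; necrotic = Annexin V-positive/PI-positive, each as % of cells.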

[2] = test system: phospho-p44/42 MAPK in MDA-MB-231 cells; experiment: Western blot analysis of p44/42 MAPK phosphorylation; type: cell-based; settings: 50 μM, 30 min, serum starved cells on fibronectin
Method in brief: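 Serum-starved MDA-MB-231 cells (1.5 × 10^6/well) plated on wells coated with 30 ng μl-1 fibronectin, with 50 μM test compound or DMSO, for 30 min. Lysed in RIPA with protease/phosphatase inhibitors. 30 μg protein run on 10% SDS-PAGE and blotted. Probed overnight at 4°C with phospho-p44/42 (Thr202/Tyr204) or total p44/42 antibodies (1:2000), then fluorescent secondaries; actin loading control.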

AsPC-1 cells = experiment: Cell viability by MTT assay, 3 days; type: cell-based; settings: Homo sapiens, ASPC1, read-out: IC50, MTT
Method in brief: (§1)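 Cells (10^4/well) plated overnight, then exposed to test compound or DMSO control for 3 days. Viability by MTT, absorbance 570 nm with 630 nm reference. Culture: MDA-MB-231 and PANC-1 in DMEM, AsPC-1 in RPMI medium, each with 10% FBS and 1% penicillin/streptomycin, 37°C, 5% CO2.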

MDA-MB-231 cell adhesion = experiment: Cell adhesion to fibronectin; type: cell-based; settings: Homo sapiens, MDA-MB-231, read-out: IC50, cell adhesion
Method in brief: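 Wells coated with 15 ng μl-1 fibronectin overnight at 4 °C, blocked 1 h with 2% BSA/PBS. MDA-MB-231 cells serum-starved 4 h, suspended at 2.5 × 10^4 cells ml-1 in 0.1% FBS DMEM with test compound at various concentrations or DMSO, and held 90 min at 37 °C. Washed three times with PBS; adherent cells by MTT (570/630 nm).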

MDA-MB-231 migration = experiment: Wound healing migration assay; type: cell-based
Method in brief: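 Confluent MDA-MB-231 monolayers scratched with a pipette tip, washed, and cultured in complete medium with test compound. Wound closure measured as distance between wound edges in three random regions immediately after wounding and at 16 h and 40 h, by microscopy.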

MDA-MB-231 cells [3] = experiment: Cell viability by MTT at 16 h, time frame of invasion and migration studies; type: cell-based
Method in brief: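 MDA-MB-231 viability read by MTT after 16 h exposure to test compound, matching the time frame of the invasion and migration assays.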

[4] = test system: MDA-MB-231 matrix metalloproteinase (MMP-9) activity; experiment: Gelatin zymography; type: cell-based; settings: read-out: IC50, MMP-9 activity, 24 h treatment
Method in brief: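 MDA-MB-231 cells treated with test compound 24 h in serum-free medium. Conditioned medium concentrated and run on 7.5% SDS gels with 1 mg/mL gelatin. Gels washed twice in 2.5% Triton X-100 (30 min, room temperature), incubated 36 h at 37 °C in 50 mM Tris-HCl pH 7.6, 200 mM NaCl, 10 mM CaCl2, 0.02% Brij 35. Coomassie-stained; clear MMP-9 bands quantified by imaging.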

MDA-MB-231 invasion = experiment: Matrigel Boyden chamber invasion assay; type: cell-based
Method in brief: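 Matrigel invasion chambers; insert underside coated with 30 ng μl-1 fibronectin overnight at 4 °C; inserts equilibrated 2 h in serum-free medium. After 4 h starvation, 5 × 10^4 MDA-MB-231 cells in 0.1% FBS medium with test compound or 1% DMSO placed upper; 10% FBS medium with same compound lower. After 16 h at 37°C, invaded cells methanol-fixed, hematoxylin-stained, counted in ten 200× fields.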

PANC-1 cells = experiment: Cell viability by MTT assay, 3 days; type: cell-based; settings: Homo sapiens, PANC-1, read-out: IC50, MTT
Method in brief: as §1

MDA-MB-231 cells [5] = experiment: Cell viability by MTT assay, 3 days; type: cell-based; settings: Homo sapiens, MDA-MB-231, read-out: IC50, MTT
Method in brief: as §1

[6] = test system: NF-κB, HIF1α and ERK in MDA-MB-231 cells; experiment: Luciferase reporter assay; type: cell-based; settings: 25 μM
Method in brief: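 MDA-MB-231 cells transfected with pathway-focused reporters (NF-κB, hypoxia, MAPK/ERK); medium switched to complete DMEM (10% FBS) 16 h after transfection. Test compound (25 μM) added at 46 h; dual-luciferase readout (firefly/Renilla) at 48 h. Fold change = normalized ratio of treated reporter divided by that of untreated reporter; triplicate.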

[7] = molecular target: urokinase receptor (uPAR) (UniProt Q03405); experiment: fluorescence polarisation
urokinase receptor (uPAR), sequence (Q03405 23-305): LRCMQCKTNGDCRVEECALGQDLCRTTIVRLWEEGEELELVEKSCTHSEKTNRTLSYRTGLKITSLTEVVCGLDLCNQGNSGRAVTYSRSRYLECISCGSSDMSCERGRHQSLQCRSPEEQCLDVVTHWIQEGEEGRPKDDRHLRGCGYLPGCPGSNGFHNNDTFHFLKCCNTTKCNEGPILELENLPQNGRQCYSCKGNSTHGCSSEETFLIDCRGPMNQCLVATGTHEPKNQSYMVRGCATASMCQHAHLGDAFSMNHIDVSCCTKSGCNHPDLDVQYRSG

uPAR, sequence (Q03405 23-335): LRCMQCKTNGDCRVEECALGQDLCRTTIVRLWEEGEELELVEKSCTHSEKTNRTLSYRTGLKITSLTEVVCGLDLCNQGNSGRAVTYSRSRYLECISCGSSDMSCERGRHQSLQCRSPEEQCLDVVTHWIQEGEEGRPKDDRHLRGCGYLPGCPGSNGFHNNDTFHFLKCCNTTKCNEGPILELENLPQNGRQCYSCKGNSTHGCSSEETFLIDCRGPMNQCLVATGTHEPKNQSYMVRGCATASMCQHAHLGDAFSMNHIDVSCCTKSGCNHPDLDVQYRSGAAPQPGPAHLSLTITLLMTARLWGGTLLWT

Molecule: COc1ccc(N2C(=O)CCC(C(=O)Nc3ccc(OC)cc3OC)C2c2ccc(F)cc2)cc1 (stereo not drawn) [compound 4, anti-N-(2,4-dimethoxyphenyl)-2-(4-fluorophenyl)-1-(4-methoxyphenyl)-6-oxopiperidine-3-carboxamide]
Percentage apoptosis (MDA-MB-231 cells [1]; 1 μM): 4% | Percentage necrosis (MDA-MB-231 cells [1]; 1 μM): 3% | Percentage apoptosis (MDA-MB-231 cells [1]; 10 μM): 2% | Percentage necrosis (MDA-MB-231 cells [1]; 10 μM): 14% | Percentage apoptosis (MDA-MB-231 cells [1]; 25 μM): 3% | Percentage necrosis (MDA-MB-231 cells [1]; 25 μM): 6% | Percentage apoptosis (MDA-MB-231 cells [1]; 50 μM): 3% | Percentage necrosis (MDA-MB-231 cells [1]; 50 μM): 5% | Ki (uPAR): 18.9 µM | effect on p44/42 MAPK phosphorylation [2]: no inhibition

Molecule: CCOc1ccccc1NC(=O)C1CC(=O)N(c2ccc(OC)cc2)C1c1ccc(OC)cc1 (stereo not shown) [compound 3, N-(2-ethoxyphenyl)-1,2-bis(4-methoxyphenyl)-5-oxopyrrolidine-3-carboxamide]
effect on migration (MDA-MB-231 migration; 25 μM, wound healing): no effect on migration | Percentage apoptosis (MDA-MB-231 cells [1]; 1 μM): 2% | Percentage necrosis (MDA-MB-231 cells [1]; 1 μM): 6% | Percentage apoptosis (MDA-MB-231 cells [1]; 10 μM): 1% | Percentage necrosis (MDA-MB-231 cells [1]; 10 μM): 3% | Percentage apoptosis (MDA-MB-231 cells [1]; 25 μM): 2% | Percentage necrosis (MDA-MB-231 cells [1]; 25 μM): 8% | Percentage apoptosis (MDA-MB-231 cells [1]; 50 μM): 4% | Percentage necrosis (MDA-MB-231 cells [1]; 50 μM): 7% | cytotoxicity (MDA-MB-231 cells [3]; 25 μM, MTT at 16 h): not cytotoxic | effect on invasion (MDA-MB-231 invasion; 25 μM): moderate inhibition of invasion | inhibition at 25 µM (MDA-MB-231 invasion; Homo sapiens, MDA-MB-231, read-out: inhibition of cell invasion): 50% | effect on p44/42 MAPK phosphorylation [2]: no inhibition

Molecule: fluorescently-labeled AE147 peptide AE147-FAM
Kd [7]: 0.499 µM

Continued, in another order:

Ki (uPAR; Ki): 63.3 µM
Molecule: Cc1ccc(-n2ncc(C(=O)Nc3ccc(C(C)C)cc3)c2C2CCNCC2)cc1C [1h, 1-(3,4-dimethylphenyl)-N-(4-isopropylphenyl)-5-(piperidin-4-yl)-1H-pyrazole-4-carboxamide]

Ki (uPAR; Ki): 51.2 µM
Molecule: COc1cc(NC(=O)c2cnn(-c3ccc(C)c(C)c3)c2C2CCNCC2)cc(C(F)(F)F)c1 [1e, 1-(3,4-dimethylphenyl)-N-(3-methoxy-5-(trifluoromethyl)phenyl)-5-(piperidin-4-yl)-1H-pyrazole-4-carboxamide]

IC50 (AsPC-1 cells): 14 µM | IC50 (MDA-MB-231 cell adhesion): ~25 µM | Ki (uPAR; Ki): 17.2 µM | IC50 [4]: 28 µM | IC50 (MDA-MB-231 invasion; Homo sapiens, MDA-MB-231, read-out: IC50, invasion): < 10 µM | IC50 (PANC-1 cells): 22 µM | IC50 (MDA-MB-231 cells [5]): 25 µM
Molecule: Cc1ccc(-n2ncc(C(=O)Nc3ccccc3OCc3ccccc3)c2C2CCNCC2)cc1C [1f, N-(2-(benzyloxy)phenyl)-1-(3,4-dimethylphenyl)-5-(piperidin-4-yl)-1H-pyrazole-4-carboxamide]
inhibition at 25 µM (MDA-MB-231 migration; Homo sapiens, MDA-MB-231, read-out: inhibition of cell migration): 70% | Percentage apoptosis (MDA-MB-231 cells [1]; 1 μM): 3% | Percentage necrosis (MDA-MB-231 cells [1]; 1 μM): 7% | Percentage apoptosis (MDA-MB-231 cells [1]; 10 μM): 45% | Percentage necrosis (MDA-MB-231 cells [1]; 10 μM): 15% | Percentage apoptosis (MDA-MB-231 cells [1]; 25 μM): 76% | Percentage necrosis (MDA-MB-231 cells [1]; 25 μM): 8% | Percentage apoptosis (MDA-MB-231 cells [1]; 50 μM): 61% | Percentage necrosis (MDA-MB-231 cells [1]; 50 μM): 21% | inhibition at 10 µM (MDA-MB-231 cells [3]; Homo sapiens, MDA-MB-231, 16 h, read-out: inhibition of cell growth): 20% | effect on invasion (MDA-MB-231 invasion; 10 μM): inhibited invasion | effect on invasion (MDA-MB-231 invasion; 25 μM): completely inhibited invasion; also recorded: complete inhibition of invasion | effect on NF-κB, HIF1α and ERK reporter pathways [6]: impaired all three pathways | effect on p44/42 MAPK phosphorylation [2]: significantly impaired

Ki (uPAR; Ki): 28.3 µM
Molecule: Cc1ccc(-n2ncc(C(=O)NCCc3ccc(F)cc3)c2C2CCNCC2)cc1C [1g, 1-(3,4-dimethylphenyl)-N-(4-fluorophenethyl)-5-(piperidin-4-yl)-1H-pyrazole-4-carboxamide]

Ki (uPAR; Ki): 31.9 µM
Molecule: CCCc1ccc(NC(=O)c2cnn(-c3ccc(C)c(C)c3)c2C2CCNCC2)cc1 [1i, 1-(3,4-dimethylphenyl)-5-(piperidin-4-yl)-N-(4-propylphenyl)-1H-pyrazole-4-carboxamide]
Percentage apoptosis (MDA-MB-231 cells [1]; 1 μM): 11% | Percentage necrosis (MDA-MB-231 cells [1]; 1 μM): 7% | Percentage apoptosis (MDA-MB-231 cells [1]; 10 μM): 6% | Percentage necrosis (MDA-MB-231 cells [1]; 10 μM): 9% | Percentage apoptosis (MDA-MB-231 cells [1]; 25 μM): 46% | Percentage necrosis (MDA-MB-231 cells [1]; 25 μM): 10% | Percentage apoptosis (MDA-MB-231 cells [1]; 50 μM): 86% | Percentage necrosis (MDA-MB-231 cells [1]; 50 μM): 12% | effect on p44/42 MAPK phosphorylation [2]: significantly impaired
